Calls of active or inactive are those of the source.
Assays:
Format in all cases: cell-based
Conditions in all cases: HepG2
[1] = target: T1, Retinoic acid receptor alpha (Homo sapiens) (UniProt P10276); assay: Increase in transcriptional activity of RARalpha ligand binding domain expressed in human Hep G2 cells co-transfected with Gal4-DBD by luciferase reporter gene assay
T1 sequence (whole entry): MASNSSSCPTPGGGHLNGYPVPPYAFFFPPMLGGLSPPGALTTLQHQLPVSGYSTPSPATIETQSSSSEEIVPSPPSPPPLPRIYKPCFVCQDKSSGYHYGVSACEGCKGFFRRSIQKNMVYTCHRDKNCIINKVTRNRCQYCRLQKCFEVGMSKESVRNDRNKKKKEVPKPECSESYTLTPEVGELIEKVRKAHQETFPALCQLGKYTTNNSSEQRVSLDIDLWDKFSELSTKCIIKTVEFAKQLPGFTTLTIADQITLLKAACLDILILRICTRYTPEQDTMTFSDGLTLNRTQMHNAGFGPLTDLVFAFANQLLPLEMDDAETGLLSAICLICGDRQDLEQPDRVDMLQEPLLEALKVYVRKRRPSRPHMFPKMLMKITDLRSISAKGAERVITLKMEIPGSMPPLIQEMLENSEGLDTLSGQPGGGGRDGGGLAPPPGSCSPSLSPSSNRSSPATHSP
Summary of the method: (§1)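 HepG2 cells transfected for 4 h by calcium phosphate coprecipitation with 100 ng pGal4UAS-luciferase, 50 ng Gal4-LBD receptor vector and 300 ng CMV-β-galactosidase plasmid for normalization. Cells were washed in PBS, then refed with serum-free DMEM/F-12 containing penicillin/streptomycin and compound or 0.1% ethanol vehicle for 20 h. Luciferase read-out was normalized to β-galactosidase. Experiments were repeated at least three times.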

[2] = target: T2, Peroxisome proliferator-activated receptor delta (Homo sapiens) (UniProt Q03181); assay: Increase in transcriptional activity of human PPARbeta/delta ligand binding domain expressed in human Hep G2 cells co-transfected with Gal4-DBD by luciferase reporter gene assay; summary of the method: as §1
T2 sequence (whole entry): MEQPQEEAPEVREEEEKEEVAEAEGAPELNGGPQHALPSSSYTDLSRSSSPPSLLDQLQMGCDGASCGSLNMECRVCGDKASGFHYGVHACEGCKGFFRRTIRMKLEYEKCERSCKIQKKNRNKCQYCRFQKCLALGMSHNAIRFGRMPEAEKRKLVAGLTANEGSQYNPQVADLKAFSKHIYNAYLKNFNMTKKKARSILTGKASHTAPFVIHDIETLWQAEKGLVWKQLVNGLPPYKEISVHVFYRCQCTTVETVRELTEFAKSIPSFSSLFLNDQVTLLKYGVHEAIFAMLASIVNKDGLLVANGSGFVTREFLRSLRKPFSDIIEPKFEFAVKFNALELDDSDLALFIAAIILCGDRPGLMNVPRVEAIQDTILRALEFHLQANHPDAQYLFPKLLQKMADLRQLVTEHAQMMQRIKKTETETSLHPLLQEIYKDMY

[3] = target: T3, Bile acid receptor (Homo sapiens) (UniProt Q96RI1); assay: Increase in transcriptional activity of FXR ligand binding domain expressed in human Hep G2 cells co-transfected with Gal4-DBD by luciferase reporter gene assay; summary of the method: as §1
T3 sequence (whole entry): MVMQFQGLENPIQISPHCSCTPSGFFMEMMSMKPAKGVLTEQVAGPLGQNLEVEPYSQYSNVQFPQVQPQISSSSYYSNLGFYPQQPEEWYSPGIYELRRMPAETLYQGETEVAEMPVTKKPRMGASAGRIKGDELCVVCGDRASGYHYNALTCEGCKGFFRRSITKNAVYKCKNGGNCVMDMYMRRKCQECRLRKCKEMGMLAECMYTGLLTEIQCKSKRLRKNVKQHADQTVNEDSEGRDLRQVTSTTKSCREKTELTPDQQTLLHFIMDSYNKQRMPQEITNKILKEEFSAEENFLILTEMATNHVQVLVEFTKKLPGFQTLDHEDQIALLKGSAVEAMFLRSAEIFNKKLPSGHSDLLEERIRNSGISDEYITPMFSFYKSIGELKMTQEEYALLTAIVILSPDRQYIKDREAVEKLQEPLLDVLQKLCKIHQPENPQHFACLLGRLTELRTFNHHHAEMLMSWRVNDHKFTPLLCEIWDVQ

[4] = target: T4, Retinoic acid receptor RXR-alpha (Homo sapiens) (UniProt P19793); assay: Increase in transcriptional activity of RXRalpha ligand binding domain expressed in human Hep G2 cells co-transfected with Gal4-DBD by luciferase reporter gene assay; summary of the method: as §1
T4 sequence (whole entry): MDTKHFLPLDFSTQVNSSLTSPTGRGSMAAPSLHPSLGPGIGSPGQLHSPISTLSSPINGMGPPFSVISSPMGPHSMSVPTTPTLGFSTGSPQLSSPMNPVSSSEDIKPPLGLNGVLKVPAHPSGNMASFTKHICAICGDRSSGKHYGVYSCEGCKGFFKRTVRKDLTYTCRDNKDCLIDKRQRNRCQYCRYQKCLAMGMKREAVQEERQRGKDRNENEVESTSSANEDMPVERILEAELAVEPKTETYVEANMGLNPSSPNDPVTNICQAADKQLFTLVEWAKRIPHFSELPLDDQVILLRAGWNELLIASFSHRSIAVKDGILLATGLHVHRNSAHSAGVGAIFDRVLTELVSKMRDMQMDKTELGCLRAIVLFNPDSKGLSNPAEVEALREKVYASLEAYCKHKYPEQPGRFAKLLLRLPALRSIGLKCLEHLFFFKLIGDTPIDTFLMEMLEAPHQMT

[5] = target: T5, Hepatocyte nuclear factor 4-alpha (Homo sapiens) (UniProt P41235); assay: Increase in transcriptional activity of HNF-4alpha ligand binding domain expressed in human Hep G2 cells co-transfected with Gal4-DBD by luciferase reporter gene assay; summary of the method: as §1
T5 sequence (whole entry): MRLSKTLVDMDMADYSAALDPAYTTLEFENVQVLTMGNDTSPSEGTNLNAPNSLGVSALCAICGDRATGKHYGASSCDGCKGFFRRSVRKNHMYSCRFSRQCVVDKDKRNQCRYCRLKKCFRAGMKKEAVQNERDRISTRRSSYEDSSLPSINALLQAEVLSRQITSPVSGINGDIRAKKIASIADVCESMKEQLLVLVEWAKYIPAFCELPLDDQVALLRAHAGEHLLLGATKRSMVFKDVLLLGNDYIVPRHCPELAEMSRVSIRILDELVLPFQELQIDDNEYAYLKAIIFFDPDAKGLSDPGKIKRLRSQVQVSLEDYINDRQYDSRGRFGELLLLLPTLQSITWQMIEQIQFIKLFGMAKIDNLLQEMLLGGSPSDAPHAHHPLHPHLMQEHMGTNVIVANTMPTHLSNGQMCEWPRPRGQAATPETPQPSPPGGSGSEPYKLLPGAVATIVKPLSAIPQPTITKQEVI

Measured: Activity

O=C(O)[C@@H](Cc1ccccc1)Oc1ccc(-c2ccccc2)cc1
inactive: [1] | [2] | [3] | [4] | [5]

O=C(O)[C@H](Cc1ccccc1)Oc1ccc(-c2ccccc2)cc1
inactive: [1] | [2] | [3] | [4] | [5]
